{
  "source": "paper PMC3281520",
  "about": "(Nature chemical biology, 2012)",
  "key": {"[1]": {"system": "primary murine CD4+ CD25− T cells", "assay": "Th17 cell differentiation", "assay_type": "cell-based, mouse", "procedure,_shortened": "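CD4+ CD25− T cells from spleens and peripheral lymph nodes of wild-type C57B/6 mice, TCR-activated under Th17-polarizing conditions with test compound and amino acid supplements: 10x EAA or NEAA mixes, or single amino acids at 1 mM. Day 4 restimulation with PMA 10 nM, ionomycin and brefeldin A for 4–5 h. Intracellular cytokine staining, flow cytometry; % IL-17+ IFNγ− cells, triplicate wells, SD.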"}, "AAR pathway in MEFs": {"system": "AAR pathway in MEFs", "assay": "AAR pathway activation in MEFs", "assay_type": "cell-based, mouse", "settings": "2 hours (Fig. 5a); for stimulation of GCN2 phosphorylation in the presence of proline: 2 mM proline", "procedure,_shortened": "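MEFs grown in 10% FCS/DMEM, then exposed to test compound with or without 2 mM proline for 2 h. Lysis was in RIPA with 5 mM EDTA, phosphatase and protease inhibitors. Western blot for total GCN2 and Thr898-phospho-GCN2; three separate experiments. For CHOP: 50 nM test compound ± 2 mM proline, lysis 6 h later, CHOP Western blot with cytoplasmic actin as loading control.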"}, "[2]": {"system": "translation in rabbit reticulocyte lysate (RRL)", "assay": "Cell free in vitro translation in rabbit reticulocyte lysate", "assay_type": "biochemical", "settings": "for effect on translation of luciferase RNA in RRL: cell free, luminescence assay (Fig. 2a, 2b); for translation of Nopropep (proline-free polypeptide) in RRL / translation of Propep (polypeptide with proline dipeptide) in RRL: inhibitor 1 μM, anti-myc Western blot (Fig. 2c)", "procedure,_shortened": "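Rabbit reticulocyte lysate per kit instructions, standard amino acid mix diluted 5-fold; sometimes preincubated at 30 degrees with another RNA to deplete endogenous charged tRNAs. Luciferase mRNA translation read by luciferase luminescence. Rescue with amino acid mixtures or single amino acids at 1 mM each; triplicates, SD. Myc-tagged peptides ± proline dipeptide: inhibitors 1 μM, proline 1 mM, anti-myc Western blot.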"}, "[3]": {"target": "T1, ProRS (amino acids 998–1513 of human EPRS) (Homo sapiens, UniProt P07814)", "T1 sequence (P07814 998-1512 limits assumed)": "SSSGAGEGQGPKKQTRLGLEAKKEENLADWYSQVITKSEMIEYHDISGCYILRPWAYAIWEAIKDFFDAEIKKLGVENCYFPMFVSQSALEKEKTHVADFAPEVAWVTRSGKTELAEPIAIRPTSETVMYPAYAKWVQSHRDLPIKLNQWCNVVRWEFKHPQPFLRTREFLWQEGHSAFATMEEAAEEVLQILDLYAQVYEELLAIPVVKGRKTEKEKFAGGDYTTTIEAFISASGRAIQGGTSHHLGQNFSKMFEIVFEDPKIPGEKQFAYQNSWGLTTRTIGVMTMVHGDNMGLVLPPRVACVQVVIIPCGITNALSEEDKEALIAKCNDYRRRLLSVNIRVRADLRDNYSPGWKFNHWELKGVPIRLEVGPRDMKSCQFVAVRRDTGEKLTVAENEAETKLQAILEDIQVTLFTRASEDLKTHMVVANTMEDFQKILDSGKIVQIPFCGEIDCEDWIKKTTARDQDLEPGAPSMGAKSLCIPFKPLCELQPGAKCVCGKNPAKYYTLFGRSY", "assay": "[3H]-HFol binding to immobilized ProRS", "procedure,_shortened": "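His6-tagged human EPRS prolyl-tRNA synthetase domain, expressed in E. coli, immobilized on Ni-NTA beads. Beads washed twice in ice-cold buffer; bound counts by scintillation, with beads given tag-free E. coli extract as background.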"}, "mTORC1 signaling": {"system": "mTORC1 signaling", "assay": "mTORC1 signaling in T cells and fibroblasts", "assay_type": "cell-based, mouse", "settings": "100 nM HF in MEFs (Supplementary Fig. 10)"}, "[4]": {"system": "mouse embryo fibroblasts (MEFs)", "assay": "ECM gene expression and protein production in fibroblasts", "assay_type": "cell-based", "procedure,_shortened": "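MEFs in 10% FCS/DMEM were treated with 50 nM test compound and/or 2 mM proline. Exposure was 4 h for CHOP and S100A4 and 24 h for Col1A1 and Col1A2. mRNA by quantitative RT-PCR, normalised to TBP, relative to untreated. Triplicate determinations from triplicate plates; two-tailed Student's t test for compound alone versus compound plus proline.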"}, "[5]": {"system": "prolyl-tRNA charging in the RRL system", "assay": "tRNA charging in RRL", "assay_type": "biochemical, rabbit", "settings": "doses comparable to those that inhibit translation (Fig. 2d)", "procedure,_shortened": "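Rabbit reticulocyte lysate incubated with 1 μCi 14C-proline or 35S-methionine, added bovine tRNA and 2 μM puromycin to block use of charged tRNA in translation, with or without test compound. Total tRNA then extracted with a small-RNA isolation kit. Radioactivity in tRNA measured by liquid scintillation counting; triplicates, SD.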"}, "[6]": {"target": "prolyl tRNA synthetase domain of human EPRS (ProRS) (Homo sapiens, UniProt P07814)", "assay": "Assay of ProRS activity", "assay_type": "biochemical"}, "[7]": {"assay": "Intracellular HF levels by anti-HF ELISA", "assay_type": "in vitro ADME, mouse", "settings": "MEFs, 2 mM proline, 2 hours (Supplementary Fig. 11)"}},
  "data": [
    {"smiles": "C[C@@H]1C[C@H](C)C[C@H](C)[C@@H](O)CC(=O)O[C@H]([C@@H]2CCC[C@H]2C(=O)O)C/C=C/C=C(/C#N)[C@H](O)[C@@H](C)C1", "note": "[Borrelidin, borrelidin]", "values": [
      {"measurement": "Th17 cell differentiation", "setting": "[1]; Th17 polarizing conditions, borrelidin 6 nM (Supplementary Fig. 13)", "result": "inhibited"},
      {"measurement": "effects on Th17 differentiation on addition of excess cognate amino acid", "setting": "[1]; threonine 1 mM (Fig. 6b)", "result": "reversed"}
    ]},
    {"smiles": "O=C(C[C@H]1NCCC[C@@H]1O)Cn1cnc2ccccc2c1=O", "note": "[FF, febrifugine]", "values": [
      {"measurement": "stimulation of GCN2 phosphorylation in the presence of proline", "setting": "AAR pathway in MEFs", "result": "abrogated"},
      {"measurement": "GCN2 phosphorylation in fibroblasts", "setting": "AAR pathway in MEFs", "result": "stimulation"},
      {"measurement": "effect on translation of luciferase RNA in RRL", "setting": "[2]", "result": "inhibited"},
      {"measurement": "translation of Nopropep (proline-free polypeptide) in RRL", "setting": "[2]", "result": "no effect"},
      {"measurement": "translation of Propep (polypeptide with proline dipeptide) in RRL", "setting": "[2]", "result": "prevent translation"}
    ]},
    {"smiles": "C[C@H](N)C(=O)NS(=O)(=O)OC[C@H]1O[C@@H](n2cnc3c(N)ncnc32)[C@H](O)[C@@H]1O", "note": "[AlaSAd, alanyl sulfamoyl adenosine]", "values": [
      {"measurement": "inhibition of binding of [3H]-HFol to ProRS at 50 nM", "setting": "[3]; 50 nM (Fig. 4a)", "result": "partially inhibited"}
    ]},
    {"smiles": "O=C(CC1NCCCC1O)Cn1cnc2cc(Br)c(Cl)cc2c1=O", "note": "(stereo not shown) [HF, halofuginone]", "values": [
      {"measurement": "inhibition of mTORC1 signaling", "setting": "mTORC1 signaling", "result": "without concomitant inhibition"},
      {"measurement": "inhibition of ECM proteins in the presence of proline", "setting": "[4]; 2 mM proline in the media (Supplementary Fig. 15)", "result": "reversed"},
      {"measurement": "production of secreted Type I procollagen and of fibronectin", "setting": "[4]; 24 hours treatment (Fig. 6d)", "result": "dramatically inhibited"},
      {"measurement": "expression of mRNA encoding CHOP", "setting": "[4]; MEFs, HF 50 nM, 4 hours (Fig. 6c)", "result": "stimulated"},
      {"measurement": "mRNA levels of Col1A1, Col1A2, and S100A4", "setting": "[4]; MEFs, HF 50 nM, 4 hours (S100A4) or 24 hours (Col1A1, Col1A2), restored by proline (Fig. 6c)", "result": "inhibits"},
      {"measurement": "35S-methionine incorporation into total protein", "setting": "[4]; doses that inhibit ECM protein production (Fig. 6d)", "result": "did not significantly change"},
      {"measurement": "competition of [3H]-HFol binding to ProRS", "setting": "[3]; Fig. 3a", "result": "competed"},
      {"measurement": "stimulation of GCN2 phosphorylation in the presence of proline", "setting": "AAR pathway in MEFs", "result": "abrogated"},
      {"measurement": "GCN2 phosphorylation in fibroblasts", "setting": "AAR pathway in MEFs", "result": "stimulation"},
      {"measurement": "incorporation of 14C-Pro into tRNA", "setting": "[5]", "result": "inhibited"},
      {"measurement": "Ki", "setting": "[6]", "result": 18.3, "unit": "nM"},
      {"measurement": "intracellular accumulation of HF on proline addition", "setting": "[7]", "result": "not affected"},
      {"measurement": "effect on translation of luciferase RNA in RRL", "setting": "[2]", "result": "inhibited"},
      {"measurement": "translation of Nopropep (proline-free polypeptide) in RRL", "setting": "[2]", "result": "no effect"},
      {"measurement": "translation of Propep (polypeptide with proline dipeptide) in RRL", "setting": "[2]", "result": "prevent translation"},
      {"measurement": "translation inhibited by HF, after supplementation of RRL with excess amino acids", "setting": "[2]; proline 1 mM, only proline is effective (Fig. 2a)", "result": "restores"},
      {"measurement": "Th17 differentiation in HF-treated T cells with individual amino acid supplement", "setting": "[1]; 10 nM HF, proline 1 mM, only proline effective (Fig. 6a)", "result": "rescued"}
    ]}
  ]
}
